Here are results for eight compounds from ChEMBL document CHEMBL3785009, “Oxadiazole-Based Cell Permeable Macrocyclic Transition State Inhibitors of Norovirus 3CL Protease” (J Med Chem, 2016).

pEC50, pIC50: −log10 of the molar value.

A word on the pEC50: it is the EC50 on a negative log10 scale, so that one unit is a factor of ten. Usually EC90 stands for the concentration needed for an effect of 90%. As usually defined, the pIC50 is the IC50 on a negative log10 scale, so that one unit is a factor of ten. In general, CC50 refers to the concentration giving 50% cytotoxicity.

One experiment concerns Norovirus. In words: Antiviral activity against Norovirus infected in human HG23 cells assessed as reduction in RNA levels after 48 hrs by RT-PCR. The class given is functional, cell-based. As to conditions: for pEC50 / EC90: HG23, 48 h. The method, boiled down: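 HG23 cells are Huh-7 cells carrying the NV replicon. Cells were seeded 1 day before treatment with compound (1.0–100 μM) for 48 h. Total RNA was extracted and norovirus and β-actin RNA measured by qRT-PCR. EC50/EC90 derived from % RNA reduction versus mock after β-actin normalization. At least two independent experiments; mean and standard deviation reported.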

Experiment [1] is described as follows: Inhibition of Norovirus 3C-like protease using Edans-DFHLQGP-Dabcyl fluorogenic substrate after 30 mins as substrate by FRET assay. In outline: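 FRET assay with the fluorogenic substrate derived from NV polyprotein cleavage sites. Compounds tested up to 100 μM. IC50 from at least two independent experiments.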
Experiment [2] in a line: Cytotoxicity against human HG23 cells by CytoTox96 nonradioactive cytotoxicity assay. It counts as functional. In outline:
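HG23 cells (Huh-7 cells harbouring NV replicon) exposed to compound in serial dilution up to 100 µM; cytotoxicity read with a nonradioactive cytotoxicity kit; CC50 taken as concentration giving 50% cytotoxicity; at least two independent experiments.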

A short description of experiment [3]: Antiviral activity against Murine norovirus1 infected in […] cells assessed as inhibition of virus induced cytopathic effect after 48 hrs by CytoTox96 nonradioactive cytotoxicity assay. As to conditions: Murine norovirus 1, 48 h. For orientation: Damage to the host cells serves as the signal in cytopathic effect assays.

Regarding `CC(C)(C)OC(=O)N[C@H]1CCC2=NN=C(CCCCCNC(=O)CC[C@@H](C=O)NC(=O)[C@H](CC3CCCCC3)NC1=O)O2`, the pEC50 with Norovirus is 4.29; in experiment [3] it was < 4.00. Further, the EC90 in the experiment with Norovirus was > 100 µM. The same compound gave a pIC50 in experiment [1] of 5.07. The CC50 in experiment [2] was > 100 µM.

As for `CC(C)(C)OC(=O)N[C@H]1CCC2=NN=C(CCCNC(=O)CC[C@@H](C=O)NC(=O)[C@H](CC3CCCCC3)NC1=O)O2`, in the experiment with Norovirus, the pEC50 was 5.03 and the EC90 amounted to 73.3 µM. Further, in experiment [1], the pIC50 was 4.35. Moreover, the 50% cytotoxic concentration (CC50) in experiment [2] is > 100 µM. The pEC50 in experiment [3] is < 4.00.

For the compound `CC(C)C[C@@H]1NC(=O)[C@@H](NC(=O)OC(C)(C)C)CC2=NN=C(CNC(=O)CC[C@@H](C=O)NC1=O)O2`, the results for the pEC50 (in the experiment on Norovirus; in experiment [3]) were 4.71 and < 4.00, respectively. Besides, the EC90 in the experiment on Norovirus is > 100 µM. Moreover, the pIC50 in experiment [1] was < 4.00. In experiment [2], the CC50 was > 100 µM.

In the case of `CC(C)(C)OC(=O)N[C@H]1CCC2=NN=C(CCCCNC(=O)CC[C@@H](C=O)NC(=O)[C@H](CC3CCCCC3)NC1=O)O2`, in the experiment with Norovirus, the Activity entry is “Dose-dependent effect”, the pEC50 is 5.19 and the EC90 came to 18.2 µM. In experiment [1], this compound showed a pIC50 of 4.73. The cytotoxic concentration (CC50) in experiment [2] is > 100 µM. Moreover, the pEC50 in experiment [3] was 4.96.

For the compound `CC(C)C[C@@H]1NC(=O)[C@@H](NC(=O)OC(C)(C)C)CCC2=NN=C(CCNC(=O)CC[C@@H](C=O)NC1=O)O2`, in the experiment on Norovirus, the pEC50 was 5.60 and the 90% effect concentration (EC90) came to 23.4 µM. Further, the pIC50 in experiment [1] is 4.82. For the same compound, the CC50 in experiment [2] was > 100 µM. Moreover, the pEC50 in experiment [3] is 5.01.

With `CC(C)C[C@@H]1NC(=O)[C@@H](NC(=O)OC(C)(C)C)CCC2=NN=C(CNC(=O)CC[C@@H](C=O)NC1=O)O2`, in the experiment on Norovirus, the pEC50 was 4.74 and the EC90 was 72.7 µM. The compound also had a pIC50 in experiment [1] of 4.46. Also, in experiment [2], the half-maximal cytotoxic concentration (CC50) is > 100 µM. Further, in experiment [3], the negative logarithm of the EC50 (pEC50) was < 4.00.

In the case of `CC(C)C[C@@H]1NC(=O)[C@@H](NC(=O)OC(C)(C)C)CCC2=NN=C(CCCNC(=O)CC[C@@H](C=O)NC1=O)O2`, in the experiment on Norovirus, the pEC50 was 5.23 and the EC90 was 30.5 µM. The compound also had a pIC50 in experiment [1] of 4.67. Besides, the CC50 in experiment [2] is > 100 µM. In addition, in experiment [3], the pEC50 was 4.95.

Take `CC(C)(C)OC(=O)N[C@H]1CCC2=NN=C(CCNC(=O)CC[C@@H](C=O)NC(=O)[C@H](CC3CCCCC3)NC1=O)O2`: in the experiment with Norovirus, the pEC50 was 5.29 and the EC90 was found to be 38.2 µM. In experiment [1], the pIC50 is 4.84. Also, the CC50 in experiment [2] was > 100 µM. For the same compound, the pEC50 in experiment [3] was 4.70.
